This passage reports cytotoxicity results from ChEMBL document CHEMBL4513216, “Probing the Open Global Health Chemical Diversity Library for Multistage-Active Starting Points for Next-Generation Antimalarials” (ACS Infect Dis, 2020).

Structures are written as SMILES.

A short description of this data set: Toxicity liver stage against HepG2, at 10uM. It is filed as cell-based. On the set-up: test concentration 10 uM, cell line HepG2-A16-CD81EGFP. The conditions noted are these: human, HepG2-A16-CD81EGFP cells; read-out: INHIBITION
The method, boiled down: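 Uninfected HepG2-A16-CD81EGFP cells, 3 × 10^3 per well, 1536-well, plated on prespotted compound at 10 μM final, parasite-free screening media added to match infected plates; puromycin 10 μM positive, DMSO 0.5% negative; run in parallel with 48 h PbLuc assay at 37 °C, 5% CO2; viability by CellTiter-Glo luminescence, normalized to controls.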
Consider `Cc1ccc(C)c(CSc2nnc([C@@H](N)C(C)C)o2)c1`, for which the cytotoxicity at 10 µM stood at 5.95%.
The value for `CCS(=O)(=O)N1CCc2ccc(NC(=O)Nc3ccccc3C)cc21` was 13.1%.
Turning to `CC(C)NC(=O)CCC(=O)N1CCC(c2noc3cc(F)ccc23)CC1`, the cytotoxicity at 10 µM is 2.13%.
The value for `Cc1cc(-c2nn3c(C4CCC4)nnc3s2)on1` was -5.65%; that for `O=C(Nc1cccnc1)C1CN(C(=O)c2ccc3c(c2)OCO3)C1` was -11.7%.
In the case of `COc1ncc(NS(=O)(=O)c2cccc(C)c2)c(OC)n1`, the cytotoxicity at 10 µM is 10.4%.
To `CC(=O)N1CCc2nc(N3CCCC3)nc(C)c2C1` belongs -0.567%.
With `CCOCc1cnc2n1CCN(C(=O)Cc1cccs1)C2C` (centres undefined), the cytotoxicity at 10 µM amounted to 8.04%.
For `CNC(=O)N1CCN(C(=O)C(C)C)CC2(CC(=O)N(C)C2)C1` (centres undefined), the cytotoxicity at 10 µM was found to be 7.43%.
To `Cc1ncsc1CN1C[C@H]2OCC[C@H]2[C@H](C(=O)NCC2CC2)C1` belongs 5.6%; to `COCC1c2c(cnn2C)CCN1Cc1ccc(C)o1` (centres undefined), -5.73%.
Consider `CC(C)CC(=O)N1CCN(C(=O)NC(C)C)CC2(CC(=O)N(C)C2)C1` (centres undefined), for which the cytotoxicity at 10 µM stood at 3.25%.
`Cc1nccn1-c1nccnc1C1CCCN(C)C1` (centres undefined): the cytotoxicity at 10 µM was found to be 2.2%.
For `c1ccc(-c2nc(CCNCc3ccccn3)co2)cc1`, the cytotoxicity at 10 µM is -1.89%.
The value for `O=S(=O)(NC1CCOC1)c1ccc(C(F)(F)F)nc1` (centres undefined) was 8.16%.
On to `O=C(CCCc1nc2ccccc2[nH]1)N1CCCC1c1ccncc1` (centres undefined), for which the cytotoxicity at 10 µM was found to be 3.79%.
The value for `CCc1noc(CNc2cccc(C(=O)N3CCSCC3)c2)n1` was -5.73%; that for `COc1cccc(C2(C(=O)NC3CCc4nccn4C3)CCCC2)c1` (centres undefined) was 2.74%.
As to `CC(C)(C)OC(=O)N1CCC(NC2CCS(=O)(=O)C2)CC1` (centres undefined), the cytotoxicity at 10 µM was -6.72%.
Take `O=C(c1cccc(F)c1F)N1CCn2c(nnc2C(F)(F)F)C1`: the cytotoxicity at 10 µM is -8.22%.
For `COCCc1nc(-c2cnn3c(C)cc(C)nc23)no1`, the cytotoxicity at 10 µM came to 2.49%.
The value for `Cc1cn2c(n1)CCC(NS(=O)(=O)c1ccc(C)s1)C2` (centres undefined) was 12.9%; that for `CC(C)(O)CN1CCN(C(=O)c2cccn2Cc2cccnc2)CC1` was -0.787%; that for `CC(=O)Nc1ccc(CNc2cccc(CS(C)(=O)=O)c2)cc1` was -6.91%.
Turning to `CCCC(NC(=O)c1cc(C)ccc1O)c1nnn[nH]1` (centres undefined), the cytotoxicity at 10 µM was -3.26%.
The value for `CCc1nc(NS(=O)(=O)c2cc(C)c(F)cc2Cl)no1` was 15.8%; that for `Cc1cnn(CCNCc2ccc(OCc3ccccn3)cc2)c1` was 0.686%; that for `CC(=O)N1CCCN(Cc2nnc(C(C)(C)C)o2)CC1` was -4.13%.
To `O=C(NCCCn1cccn1)C1(c2cccc(Cl)c2)CC1` belongs 17.9%.
To `CC1(NC(=O)Cc2csc(-c3ccccc3Cl)n2)CCS(=O)(=O)C1` (centres undefined) belongs -9.81%.
On to `Cc1sc2nc(C(F)(F)F)nc(N3CCC(NS(C)(=O)=O)CC3)c2c1C`, for which the cytotoxicity at 10 µM is -17%.
To `CC(=O)N1CCN(c2nc(C(F)(F)F)nc3sc(C)c(C)c23)CC1` belongs -4.33%.
As to `Cn1cc(S(=O)(=O)N2CCCC2Cn2ccnc2)cn1` (centres undefined), the cytotoxicity at 10 µM came to 6.58%.
As to `COc1ccc(C2CCCN2Cc2cnn(C)c2)cc1` (centres undefined), the cytotoxicity at 10 µM is 7.53%.
To `Cc1cc(C)n(C2CN(CC(O)Cn3cccn3)C2)n1` (centres undefined) belongs -5.09%; to `NS(=O)(=O)c1cnn(-c2ccc(NC(=O)CC3CCCC3)cn2)c1`, 6.74%; to `CCN(CC1CCCO1)C(=O)NCCNC(=O)c1ccccc1F` (centres undefined), 5.63%.
To `COCCn1c2c(ccc1=O)CCN(C(=O)CC1CC1)CC2` belongs 2.24%; to `O=C(CC1CCCC1)N1C[C@@H]2CN(Cc3ccoc3)CCO[C@@H]2C1`, -79.3%; to `O=C(c1ccnnc1)N1C[C@H]2CN(Cc3cccc(F)c3)C(=O)[C@H]2C1`, -77.3%.
On to `Cc1noc(C)c1CN1CC[C@H]2C[C@H](c3ccncn3)O[C@@H]2C1`, for which the cytotoxicity at 10 µM was -69.5%.
In the case of `Cc1nc([C@@H]2C[C@@H]3CCN(C(=O)Cc4cccc(F)c4)C[C@H]3O2)no1`, the cytotoxicity at 10 µM worked out at 4.17%.
The value for `Cc1c(NC(=O)c2cnc[nH]2)cccc1C(=O)NC(C)(C)C` was -6.46%; that for `CN(C)c1nc2c(c(N3CCCC3)n1)CCN(C(=O)c1ccc[nH]1)CC2` was 7.81%; that for `O=C(CCn1cccc1)N1CCc2[nH]nc(COc3ccccc3)c2C1` was 7.54%.
With `CN1CCC(N(C)C[C@H]2CC[C@@H](Cc3cccc(O)c3)O2)CC1`, the cytotoxicity at 10 µM was -12.2%.
`Cc1nn(C)c(C)c1-c1cc(-c2cnn(C)c2C2CC2)c(C#N)c(N)n1`: the cytotoxicity at 10 µM was 18%.
As to `CCOCc1nc(CSc2ccncc2)n(C2CCN(C)CC2)n1`, the cytotoxicity at 10 µM is -1.45%.
On to `Cc1ccc(-c2cc(C(=O)N(C)Cc3noc4c3CCCC4)[nH]n2)o1`, for which the cytotoxicity at 10 µM is -11%.
For `CC1(COc2ccccc2)NCCc2[nH]cnc21` (centres undefined), the cytotoxicity at 10 µM was -0.254%.
In the case of `O=C(CCCN1CCCCC1)N[C@H](C(=O)O)c1cccc(F)c1F`, the cytotoxicity at 10 µM was -13.2%.
`CNc1ccc(CC2CCCN(C(=O)c3cnc(C)nc3)C2)nn1` (centres undefined): the cytotoxicity at 10 µM is -1.2%.
The value for `CN(C)C(=O)C1CCN(Cn2nc(-c3ccc(F)cc3)oc2=O)CC1` was -2.06%; that for `O=C(Cc1ccccc1)NCCNCc1cccc(O)c1` was -0.206%; that for `Cn1c(C2CC2)nc2c1CCN(Cc1nc(Cc3ccccc3)no1)C2` was -6.37%.
To `Cc1cnn(CC(C)NCc2nc(-c3cccs3)no2)c1` (centres undefined) belongs -7.64%.
To `COc1cc(C(=O)NS(=O)(=O)c2cccc(C#N)c2)cc(OC)c1Br` belongs -9.67%; to `CCOC(=O)CN(C)C1CCc2ccccc21` (centres undefined), 0.367%.
As to `Cc1cc(NC(=O)CCN2CCCCC2Cn2cccn2)no1` (centres undefined), the cytotoxicity at 10 µM was determined as 2.14%.
The value for `Cc1nc(C2CCCN2C(=O)CCOCc2ccccc2)no1` (centres undefined) was -2.4%; that for `Cc1nn(C)c(Cl)c1C1CCCN1C(=O)c1cnn(C)c1C1CC1` (centres undefined) was 1.99%.
`CN(C)c1ncccc1CNS(=O)(=O)c1ccccc1F`: the cytotoxicity at 10 µM was -4.81%.
On to `Cc1csc(C2CCCCN2C(=O)CN(C)C2CC2)n1` (centres undefined), for which the cytotoxicity at 10 µM is -1.9%.
Take `CCn1ccnc1CN1CCCN(C(=O)Cc2ccc(C)nc2)CC1`: the cytotoxicity at 10 µM is -1.92%.
The value for `CC(C)c1nc(CN2CCN(CC3CCCO3)CC2)cs1` (centres undefined) was -1.52%.
To `COCCN1C(=O)CCC12CCC(NCc1cccnc1OC)CC2` (centres undefined) belongs 8.64%; to `COC[C@H]1CNC(=O)[C@@H]2CCN(Cc3ccc(F)cc3)CC[C@H]12`, 14.2%; to `CC(=O)NCC(=O)N1CCC2(CC1)NC(=O)CC2c1cccnc1` (centres undefined), -72.5%.
The value for `CN1CC[C@H]2[C@H](C[C@@H](CN3CCCC3)N2c2nccs2)C1` was 3.59%; that for `CNC(=O)[C@@H]1C[C@H]2CN(Cc3ccc(C)s3)C[C@H]2N1C(C)=O` was 2.76%; that for `CS(=O)(=O)NCc1nnc2n1CCN(Cc1cccs1)CC2` was -71.7%.
Consider `CC(=O)N1CCC2(CC1)COCCN2Cc1ccc(F)cc1`, for which the cytotoxicity at 10 µM turned out to be 5.69%.
For `O=C(c1c[nH]cn1)N1CCC(F)(F)C2(CCN(c3ccccn3)C2)C1` (centres undefined), the cytotoxicity at 10 µM came to 11%.
To `CCS(=O)(=O)N1CCC2(CCN(Cc3cccc(OC)c3)CC2)CC1` belongs 2.5%; to `Cc1cccc(N2CC3(CCN(S(=O)(=O)C4CC4)C3)C2)n1`, 3.86%; to `O=C(c1cscn1)N1CCC2(CN(Cc3ccoc3)C2)C1`, 7.2%.
To `COCCC1COC2(CCN(C(=O)c3cccnc3)CC2)C1` (centres undefined) belongs -72.4%.
The value for `Cc1nc(CN2CCC3(CC2)CC(c2cccnc2)C(=O)N3C)cs1` (centres undefined) was 9.95%; that for `O=C(NCc1cncc2c1CCN(C1CCOCC1)C2)c1ccno1` was -2.67%.
Take `O=C([C@H]1C[C@H]2OCC[C@H]2N(Cc2ccco2)C1)N1CCCO1`: the cytotoxicity at 10 µM turned out to be 8.73%.
The value for `CCc1cnc(N2CCC3(CC(=O)N(Cc4csc(C)n4)C3)C2)nc1` (centres undefined) was -2.71%; that for `CCCS(=O)(=O)N1CCOC2(CCCN(Cc3ccccn3)C2)C1` (centres undefined) was -0.58%; that for `COCCN1CCOCC12CCN(Cc1ccn(C)n1)CC2` was -3.39%.
To `CN1[C@H](Cn2cncn2)C[C@@H]2CN(C3CCOCC3)CC[C@@H]21` belongs 4.56%.
In the case of `O=C(O)c1cc2c(nc1-c1ccoc1)CCN(Cc1ccco1)CC2`, the cytotoxicity at 10 µM is -78.9%.
For the compound `Cc1cccc(CN2C(=O)C[C@H]3[C@@H]2CCN3Cc2cccs2)n1`, the cytotoxicity at 10 µM is -79.6%.
Regarding `O=C([C@@H]1CCO[C@@H]2CCN(CC3CCOCC3)C[C@H]21)N1CCCO1`, the cytotoxicity at 10 µM came to 7.37%.
To `COc1cc(N2C[C@@H]3COC[C@]3(COCc3ccncc3)C2)ncn1` belongs -72.4%.
For `Cc1cc(CN2C[C@@H]3COC[C@@H](C(=O)N4CCCCO4)[C@@H]3C2)no1`, the cytotoxicity at 10 µM was -80.6%.
As for `CNC(=O)[C@@H](c1ccccc1)N1CCC[C@H]1C(=O)NCc1ccccn1`, the cytotoxicity at 10 µM is 5.62%.
Regarding `COCCN1CCC2(CC1)CN(C(=O)C1CC1)c1ccc(F)cc12`, the cytotoxicity at 10 µM is -0.213%.
To `CCOCC(=O)N1Cc2nccn2CC(CN2CCCC2)C1` (centres undefined) belongs -76.3%; to `c1cnc(N2CCOC3(CCN(CC4CCCCC4)CC3)C2)nc1`, 0.256%; to `c1cc(CN2CCOCC3(C2)CN(Cc2nccs2)CCO3)ccn1` (centres undefined), 2.14%.
